Test results: PMC12669303 (Clinical Drug Investigation, 2025)
Like-named read-outs stand apart in the source and are kept apart here. Marks after values point to notes of the source that are not given here.

Experiments:
serum urate = details: Chinese patients with gout, cited from earlier work
[1] = Multiple once-daily oral dose pharmacokinetics of dotinurad in plasma; format: in vivo, human (healthy Chinese adults)
Summary of the method: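 In the 4-mg cohort (n=10, screening serum urate ≥ 5.5 mg/dL), a single Day 1 dose was followed by a 3-day washout. The test compound was then given orally once daily on Days 4–10, each morning after a 10-h fast. Plasma sampled 0–72 h after the Day 10 dose was assayed by LC-MS/MS (LOQ 1 ng/mL). Parameters are noncompartmental, with accumulation relative to Day 1. Mean ± SD; tss,max median (min–max).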

[2] = Single oral dose pharmacokinetics of dotinurad in plasma, phase 1 study; format: in vivo, human (healthy Chinese adults); details: for Vd/F / half-life / AUC(0-inf) / Cmax / Tmax: human, plasma
Summary of the method: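 Healthy nonsmoking Chinese adults (18–45 y, weight ≥ 50 kg) took a single oral tablet dose (1 mg n=8, 4 mg n=10, 10 mg n=8) on Day 1 after a 10-h fast. Plasma was sampled 0–48 h, separated at 2000 g for 10 min at 4 °C, and stored at −80 °C. Samples had solid-phase pretreatment, then LC-MS/MS (LOQ 1 ng/mL). Noncompartmental parameters are mean ± SD, tmax median (min–max).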

[3] = Safety and tolerability: treatment-emergent adverse events; format: in vivo, human (healthy Chinese adults)
Summary of the method: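 Oral tablets were given fasted to three cohorts: 1 mg single (n=8), 4 mg single then 7-day once-daily (n=10), and 10 mg single (n=8). Safety covered TEAEs, hematology, blood chemistry, urinalysis, vital signs, weight, 12-lead ECG and physical examination. AEs were coded with MedDRA v25.0. The safety set was subjects with ≥ 1 dose and ≥ 1 postdose assessment, reported as n (%).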

[4] = 4 mg once daily for 7 days, Day 10, N = 10, mean ± SD
[5] = 4 mg once daily for 7 days, Day 10 vs Day 1, N = 10, mean ± SD
[6] = Cohort A, 1 mg single dose, N = 8
[7] = Cohort A, 1 mg single dose, N = 8, determined as drug-related TEAE
[8] = Cohort B, 4 mg single and multiple doses, N = 10
[9] = Cohort C, 10 mg single dose, N = 8

SMILES: O=C(c1cc(Cl)c(O)c(Cl)c1)N1CS(=O)(=O)c2ccccc21 [Dotinurad]
- reduction of serum urate (serum urate; 2 mg, Week 12): 37.9%
- reduction of serum urate (serum urate; 4 mg, Week 24): 45.9%
- CLss/F [1, 4]: 0.923 ± 0.183 L/h
- Css,av [1, 4]: 186 ± 31.8 ng/mL
- Css,max [1, 4]: 397 ± 69.4 ng/mL
- Css,min [1, 4]: 65.4 ± 22.1 ng/mL
- tss,max ([1]; 4 mg once daily for 7 days, Day 10, N = 10, median (min–max)): 3.00 (2.00–6.00) h
- Rac(AUC0–24h) accumulation ratio [1, 5]: 1.13 ± 0.121
- Rac(Cmax) accumulation ratio [1, 5]: 1.09 ± 0.185
- AUC ([1]; human, plasma, oral, 4 mg): 4470 ± 762 ng·h/mL
- Vd/F ([1]; human, plasma, oral, 4 mg): 13.2 ± 1.64 L
- half-life ([1]; human, plasma, oral, 4 mg): 10.1 ± 1.72 h
- mean plasma concentration relative to the corresponding maximum concentration ([1]; within 72 h after Day 10 dose, 4 mg once daily for 7 days): below 1%
- time at which mean plasma concentration reached maximum ([2]; across single oral doses of 1, 4 and 10 mg): 3.00 to 3.50 h
- CL/F ([2]; across the single-dose range of 1–10 mg): 0.757 to 0.834 L/h
- Vd/F ([2]; oral): 11.1 to 11.7 L
- half-life ([2]; oral): ~10 h
- AUC(0-inf) ([2]; po, 1 mg): 1360 ± 288 ng·h/mL
- Cmax ([2]; po, 1 mg): 104 ± 18.5 ng/mL
- Tmax ([2]; po, 1 mg): 3.5 h
- Vd/F ([2]; po, 1 mg): 11.1 ± 2.06 L
- half-life ([2]; po, 1 mg): 10.1 ± 1.26 h
- AUC(0-inf) ([2]; po, 4 mg): 4890 ± 683 ng·h/mL
- Cmax ([2]; po, 4 mg): 365 ± 35.2 ng/mL
- Tmax ([2]; po, 4 mg): 3 h
- Vd/F ([2]; po, 4 mg): 11.7 ± 1.12 L
- AUC(0-inf) ([2]; po, 10 mg): 13600 ± 2480 ng·h/mL
- Cmax ([2]; po, 10 mg): 964 ± 101 ng/mL
- Tmax ([2]; po, 10 mg): 3 h
- Vd/F ([2]; po, 10 mg): 11.6 ± 1.1 L
- half-life ([2]; po, 10 mg): 10.9 ± 1.53 h
- CL/F ([2]; single oral dose 1 mg, fasted, Cohort A, N = 8, mean ± SD): 0.764 ± 0.147 L/h
- CL/F ([2]; single oral dose 4 mg, fasted, Cohort B Day 1, N = 10, mean ± SD): 0.834 ± 0.130 L/h
- CL/F ([2]; single oral dose 10 mg, fasted, Cohort C, N = 8, mean ± SD): 0.757 ± 0.134 L/h
- mean plasma concentration relative to the corresponding maximum concentration ([2]; within 48 h after single oral doses of 1 to 10 mg): below 10%
- dose dependence of TEAEs ([3]; 1, 4 and 10 mg cohorts): No dose-dependent TEAEs were observed
- Number of subjects with at least one TEAE, any severity [3, 6]: 2 (25.0) n (%)
- Number of subjects with at least one TEAE, mild [3, 6]: 2 (25.0) n (%)
- Number of subjects with at least one TEAE, moderate [3, 6]: 0 n (%)
- Number of subjects with at least one TEAE, severe [3, 6]: 0 n (%)
- TEAE: Blood bilirubin increased (mild) [3, 6]: 0 n (%)
- TEAE: Body temperature increased (mild) [3, 6]: 0 n (%)
- TEAE: Alanine aminotransferase increased (mild) [3, 7]: 1 (12.5)^a n (%)
- TEAE: Blood triglycerides increased (mild) [3, 7]: 1 (12.5)^a n (%)
- Number of subjects with at least one TEAE, any severity [3, 8]: 2 (20.0) n (%)
- Number of subjects with at least one TEAE, mild [3, 8]: 2 (20.0) n (%)
- Number of subjects with at least one TEAE, moderate [3, 8]: 0 n (%)
- Number of subjects with at least one TEAE, severe [3, 8]: 0 n (%)
- TEAE: Alanine aminotransferase increased (mild) [3, 8]: 0 n (%)
- TEAE: Blood bilirubin increased (mild) [3, 8]: 1 (10.0) n (%)
- TEAE: Blood triglycerides increased (mild) [3, 8]: 0 n (%)
- TEAE: Body temperature increased (mild) [3, 8]: 1 (10.0) n (%)
- Number of subjects with at least one TEAE, any severity [3, 9]: 0 n (%)
- Number of subjects with at least one TEAE, mild [3, 9]: 0 n (%)
- Number of subjects with at least one TEAE, moderate [3, 9]: 0 n (%)
- Number of subjects with at least one TEAE, severe [3, 9]: 0 n (%)
- TEAE: Alanine aminotransferase increased (mild) [3, 9]: 0 n (%)
- TEAE: Blood bilirubin increased (mild) [3, 9]: 0 n (%)
- TEAE: Blood triglycerides increased (mild) [3, 9]: 0 n (%)
- TEAE: Body temperature increased (mild) [3, 9]: 0 n (%)
- Number of subjects with at least one TEAE, any severity ([3]; Total, all cohorts, N = 26): 4 (15.4) n (%)
- Number of subjects with at least one TEAE, mild ([3]; Total, all cohorts, N = 26): 4 (15.4) n (%)
- Number of subjects with at least one TEAE, moderate ([3]; Total, all cohorts, N = 26): 0 n (%)
- Number of subjects with at least one TEAE, severe ([3]; Total, all cohorts, N = 26): 0 n (%)
- TEAE: Alanine aminotransferase increased (mild) ([3]; Total, all cohorts, N = 26): 1 (3.8) n (%)
- TEAE: Blood bilirubin increased (mild) ([3]; Total, all cohorts, N = 26): 1 (3.8) n (%)
- TEAE: Blood triglycerides increased (mild) ([3]; Total, all cohorts, N = 26): 1 (3.8) n (%)
- TEAE: Body temperature increased (mild) ([3]; Total, all cohorts, N = 26): 1 (3.8) n (%)
- severity and outcome of TEAEs ([3]; all cohorts): All the TEAEs were mild and resolved without any treatment
- fatal TEAE, serious TEAE, or TEAE leading to discontinuation of study drug ([3]; all cohorts, 1–10 mg): No fatal TEAE, serious TEAE, or TEAE leading to discontinuation of study drug was reported
- subjects who experienced at least 1 TEAE ([3]; all cohorts, 4 of 26 subjects): 15.4%
- subjects who experienced at least 1 TEAE ([3]; single and multiple doses of 4 mg (Cohort B), 2/10 subjects): 20.0%
- subjects who experienced at least 1 TEAE ([3]; single dose 1 mg (Cohort A), 2/8 subjects): 25.0%
